Source: PubChem
In the library only some 3.6% were active in any assay of this set; here they are far more common.
PERK inhibitor: block of dimerizer-induced PERK translation repression, primary screen, PERK inhibitor project, CHO PERK-DD cells, SEAP luminescence, HTS; CHO PERK-DD fusion, SEAP luminescence translation reporter; inhibition, % at 5.6 µM; 220,000 tested, 0.17% active; AID 1416, 2008;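 active = inhibition above the mean inhibition of all tested compounds plus 3 SD, set separately per screening campaign, cut at about 2.9% in these data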;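 also: PERK kinase domain activated by AP20187 dimerizer at 100 nM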
Hsp70 activator: Hsp70 transcriptional activators, primary screen, cell-based, HeLa, Hsp70 promoter luciferase, luminescence, 10 µM | HeLa Hsp70 promoter luciferase reporter; scaled: vehicle 0, proteasome-inhibitor control 100% | activation, % at 10 µM | 200,000 tested, 0.04% active | AID 1203, 2008;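 active = activation above the mean across all tested compounds plus 3 SD, cutoff set per campaign, cut at about 5.5% in these data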
AHR act: AHR activators, primary screen, cell-based, luminescence, luciferase reporter, human; AHR-responsive luciferase reporter cells; activation, % at 5 µM; 320,000 tested, 2.5% active; in the data active = activation above about 47%
HSF1 inhib: HSF1 inhibitors in luciferase reporter cells, primary screen, cell-based, NIH3T3, luminescence | activity change, negative = inhibition, % at 7.5 µM (by protocol) | 300,000 tested, 0.77% active | AID 2098, 2009 | NIH3T3-HGL HSE-luciferase, MG132-induced, luminescence 8 h; stronger effect = lower value;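 active = more than half of replicate wells show activity change below -50%, luminescence cut by over half; inconclusive = some wells, but at most half, below -50%; inactive = no replicate well below -50%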;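 also: luciferase reports HSF-1 transcriptional activity via heat shock element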
STAT3 activator: IL-6 driven STAT3 reporter potentiators, primary screen, U3A cells, luciferase, luminescence, MLSCN library; 190,000 tested, 0.91% active; IL-6 STAT3-luciferase reporter; 100% = signal with IL-6 EC80 alone; activation (% of control), % at 5.6 µM;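 active = activation above the screen-wide mean of compound activation plus 3 SD, cut at about 130% in these data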
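Assay system – human STAT1-deficient U3A cells with stable STAT3-luciferase reporter · Also added – IL-6 (33 ng/mL) · Schedule – compound 1 h, then IL-6 6 h at 37 °C · Technique – reporter luminescence signal · Evaluation – % activation versus median of IL-6-stimulated wells · Benchmarks – IL-6-only wells as 100% reference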
PolyA inh: polyadenylation inhibitors in yeast reporter cells, primary screen, luminescence, S. cerevisiae. S. cerevisiae SKY197-pL101 polyadenylation reporter, beta-gal luminescence; efflux-impaired pdr1/pdr3 knockout yeast; score 100 = 6 SD above DMSO. activity score, % at 12 µM. 300,000 tested, 0.02% active. AID 1875, 2009;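 active = lowest replicate activity score at least 50, where 100 means six control SD above control mean; inconclusive = lowest score under 50 but half or more replicates reach 50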;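 also: yeast exposed to compound for 9 h at 30 °C; higher score means more reporter readthrough which indicates perturbed polyadenylation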
AHR act cf: AHR activators, confirmation, cell-based, luminescence, luciferase reporter, human; human cells, AHR-responsive luciferase reporter; shares compounds with AHR act; activation, % at 9 µM; AID 2845, 2010; 2,300 tested, 87% active; in the data active = activation above about 49%;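 also: HepG2 hepatoma cells carrying a DRE-driven firefly luciferase reporter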
PXR counter: human PXR activators, counter-screen for AHR activator project, cell-based, luciferase luminescence; shares compounds with AHR act; cell-based PXR reporter; activation, % at 11.6 µM; 2,300 tested, 88% active; in the data active = activation above about 11%;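 also: human hepatoma DPX-2 cells expressing full-length human PXR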
Target sequence (O75469 whole entry, looked up): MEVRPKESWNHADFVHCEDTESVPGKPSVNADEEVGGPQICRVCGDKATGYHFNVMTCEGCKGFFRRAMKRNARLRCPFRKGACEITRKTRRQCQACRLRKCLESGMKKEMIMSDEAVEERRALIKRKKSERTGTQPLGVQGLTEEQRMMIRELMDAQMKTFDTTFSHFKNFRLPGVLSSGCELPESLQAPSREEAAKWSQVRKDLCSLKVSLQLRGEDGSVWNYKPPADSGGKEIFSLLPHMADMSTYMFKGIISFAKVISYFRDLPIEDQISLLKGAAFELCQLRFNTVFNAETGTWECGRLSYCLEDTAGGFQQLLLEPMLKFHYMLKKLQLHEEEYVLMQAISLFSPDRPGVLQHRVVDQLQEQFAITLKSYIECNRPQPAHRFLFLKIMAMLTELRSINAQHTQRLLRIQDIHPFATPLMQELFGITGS
Each line names hits and unclear results; the compound was inactive in the other large screens (follow-up assays come after a bar, where shown).

O=C(COC(=O)c1n[nH]c2ccccc12)NCCc1ccccc1	AHR act 97.7 (no result: PERK inhibitor, Hsp70 activator, HSF1 inhib, STAT3 activator, PolyA inh) | AHR act cf 91.2 | PXR counter 19.0
NC1=NN=C(c2ccc3c(c2)OCCO3)CS1	AHR act 87 | AHR act cf inactive | PXR counter inactive
CC(OC(=O)c1cccnc1Cl)C(=O)NCc1ccccc1 (stereo unspecified)	none (no result: PERK inhibitor, Hsp70 activator, HSF1 inhib, STAT3 activator, PolyA inh)
Nc1c2c(nc3ccccc13)N(c1ccccc1)CC2	AHR act 143, HSF1 inhib -53 (no result: PERK inhibitor, Hsp70 activator, STAT3 activator) | AHR act cf 105 | PXR counter 22
CC/C(O)=C1\C(=O)CC(c2ccccc2)CC1=NC(C)C (stereo unspecified)	AHR act 123 | AHR act cf inactive | PXR counter 128
CCOc1ccc(C(=O)NCC(=O)NNC(=O)CN(C)S(=O)(=O)c2ccc(Cl)cc2)cc1	none (no result: PERK inhibitor, Hsp70 activator, STAT3 activator)
COc1cc(N=Nc2ccc3ccccc3c2)ccc1O	AHR act 84.2 (no result: PERK inhibitor, Hsp70 activator, STAT3 activator) | AHR act cf inactive | PXR counter 12.7
N#CC1=C(N)Oc2n[nH]c(-c3ccc(F)cc3)c2C1c1cccc(OC(=O)N2CCOCC2)c1 (stereo unspecified)	AHR act 106.2 | AHR act cf 115.4 | PXR counter 31.6
CCCCc1cc(=O)oc2c(C)c(OCc3nn[nH]n3)ccc12	none (no result: Hsp70 activator, STAT3 activator)
Nc1nc(-c2ccc(Br)cc2)cs1	none
CC(=O)c1cccc(CN2CCN(C(C)C)C(CCO)C2)c1 (stereo unspecified)	none
CCCCSCCCNC(=O)Nc1ccc(C)c(C)c1	none
Cc1sc(NC(=O)c2sc3nc4c(C)cccc4cc3c2N)c(C#N)c1C	none
O=C(c1cc2ccccc2o1)N1CCN(S(=O)(=O)c2ccc(F)c(F)c2F)CC1	none (no result: PERK inhibitor, Hsp70 activator, HSF1 inhib, STAT3 activator, PolyA inh)
O=C(Nc1ccccc1N1CCN(C(=O)c2ccc(Cl)cc2)CC1)c1cccc([N+](=O)[O-])c1	AHR act 127 (no result: PERK inhibitor, Hsp70 activator, STAT3 activator) | AHR act cf 102 | PXR counter 87
CN1CCN(CC(=O)Nc2c(C(=O)c3ccccc3)oc3ccccc23)CC1	AHR act 79 (no result: PERK inhibitor, Hsp70 activator, STAT3 activator) | AHR act cf 61 | PXR counter 20
Nc1nc(NCC2CCCO2)nc(Nc2cccc(Cl)c2)c1[N+](=O)[O-] (stereo unspecified)	AHR act 99.0 (no result: Hsp70 activator, STAT3 activator) | AHR act cf inactive | PXR counter 16.2
O=C1CCC(=O)N1CCc1c[nH]c2ccccc12	none
O=C(Nc1ccc2c(c1)OCO2)c1cccc(S(=O)(=O)N2CCOCC2)c1	AHR act 111.7 (no result: PERK inhibitor, Hsp70 activator, STAT3 activator) | AHR act cf 90.5 | PXR counter 35.6
CC(=O)Nc1ccc(NC(=O)c2cc(=O)c3ccccc3o2)cc1	none (no result: PERK inhibitor, Hsp70 activator, STAT3 activator)
O=C(CSCC(=O)N1CCCCC1)Nc1nc(-c2cccs2)cs1	none
Cc1cccc2c1cnn2C(=O)Nc1cc(F)ccc1F	none (no result: PERK inhibitor, Hsp70 activator, STAT3 activator)
O=C(NCCc1ccc(Cl)cc1)c1n[nH]c2ccccc12	none (no result: HSF1 inhib)
COc1ccccc1C(=O)NCC(=O)NCCC(c1ccccc1)c1ccccc1	none (no result: PERK inhibitor, Hsp70 activator, HSF1 inhib, STAT3 activator, PolyA inh)
Cc1nn(C2CCS(=O)(=O)C2)c(C)c1CN(C)C(=O)c1ccc(S(=O)(=O)N(C)C)cc1 (stereo unspecified)	none (no result: PERK inhibitor, Hsp70 activator, HSF1 inhib, STAT3 activator, PolyA inh)
CCCC1=[N+](CC(=O)c2ccc(C)cc2)CCn2cccc21	AHR act 82 | AHR act cf 112 | PXR counter 22
O=c1c2ccccc2nc2c3ccccc3c(NCc3cccnc3)nn12	none
O=C(Nc1nnc(-c2cccs2)s1)C1CC1	none
Brc1ccc(-c2csc(-c3ccncc3)n2)cc1	AHR act 101 | AHR act cf 102 | PXR counter 11
